Source: ChEMBL document CHEMBL1124321, “Design of potent linear alpha-melanotropin 4-10 analogues modified in positions 5 and 10” (J Med Chem, 1989)
Non-standard residues stand in square brackets, D forms with d. Residues, ends and D or L forms follow the SMILES beside them. Nle = CCCC[C@H](N)C(=O)O

Key:
[1] = test system: Melanocyte-stimulating hormone receptor (Rana pipiens); experiment: In vitro potency in frog (Rana pipiens) skin assay relative to alpha-MSH
lizard = experiment: In vitro potency in lizard (Anolis carolinensis) skin bioassay relative to alpha-MSH; format: functional
In short: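 Isolated skins incubated in vitro with peptide across the full log dose-response range. Darkening from melanosome dispersion into melanophore dendrites is read as surface reflectance on a reflectometer and expressed as percent response versus the time-zero value. Each point is a mean ± SE of 6 or more skins. Potency is taken from the dose-response curves relative to α-MSH.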

| Structure (SMILES) | Activity [1] | Activity (lizard) |
| --- | --- | --- |
| CCCC[C@H](NC(=O)[C@H](CO)NC(=O)[C@H](Cc1ccc(O)cc1)NC(=O)[C@H](CO)NC(C)=O)C(=O)N[C@@H](CC(=O)O)C(=O)N[C@@H](Cc1c[nH]cn1)C(=O)N[C@H](Cc1ccccc1)C(=O)N[C@@H](CCCN=C(N)N)C(=O)N[C@@H](Cc1c[nH]c2ccccc12)C(=O)N[C@@H](CCCCN)C(=O)NCC(=O)N1CCC[C@H]1C(=O)N[C@H](C(N)=O)C(C)C (Ac-SYS[Nle]DH[dF]RWKGPV-NH2) | 9 | 8 |
| CCCC[C@H](NC(C)=O)C(=O)N[C@@H](CCC(=O)O)C(=O)N[C@@H](Cc1c[nH]cn1)C(=O)N[C@H](Cc1ccccc1)C(=O)N[C@@H](CCCN=C(N)N)C(=O)N[C@@H](Cc1c[nH]c2ccccc12)C(=O)N[C@@H](CCCCN)C(=O)NCC(=O)N1CCC[C@H]1C(=O)N[C@H](C(N)=O)C(C)C (Ac-[Nle]EH[dF]RWKGPV-NH2) | 0.8 | 8 |
| CCCC[C@H](NC(C)=O)C(=O)N[C@@H](CCC(=O)O)C(=O)N[C@@H](Cc1c[nH]cn1)C(=O)N[C@H](Cc1ccccc1)C(=O)N[C@@H](CCCN=C(N)N)C(=O)N[C@@H](Cc1c[nH]c2ccccc12)C(=O)N[C@@H](CCCN)C(N)=O | 0.6 | 8 |
| CCCC[C@H](NC(C)=O)C(=O)N[C@@H](CCC(=O)O)C(=O)N[C@@H](Cc1c[nH]cn1)C(=O)N[C@@H](Cc1ccccc1)C(=O)N[C@@H](CCCN=C(N)N)C(=O)N[C@@H](Cc1c[nH]c2ccccc12)C(=O)N[C@@H](CCCCN)C(N)=O | 0.001 | 0.08 |
| CCCC[C@H](NC(C)=O)C(=O)N[C@@H](CCC(=O)O)C(=O)N[C@@H](Cc1c[nH]cn1)C(=O)N[C@H](Cc1ccccc1)C(=O)N[C@@H](CCCN=C(N)N)C(=O)N[C@@H](Cc1c[nH]c2ccccc12)C(=O)N[C@@H](CCN)C(N)=O | 0.9 | 10 |
| CCCC[C@H](NC(=O)[C@H](CO)NC(=O)[C@H](Cc1ccc(O)cc1)NC(=O)[C@H](CO)NC(C)=O)C(=O)N[C@@H](CCC(=O)O)C(=O)N[C@@H](Cc1c[nH]cn1)C(=O)N[C@H](Cc1ccccc1)C(=O)N[C@@H](CCCN=C(N)N)C(=O)N[C@@H](Cc1c[nH]c2ccccc12)C(=O)N[C@@H](CCCCN)C(=O)NCC(=O)N1CCC[C@H]1C(=O)N[C@H](C(N)=O)C(C)C (Ac-SYS[Nle]EH[dF]RWKGPV-NH2) | 6 | 8 |
| CCCC[C@H](NC(C)=O)C(=O)N[C@@H](CC(=O)O)C(=O)N[C@@H](Cc1c[nH]cn1)C(=O)N[C@H](Cc1ccccc1)C(=O)N[C@@H](CCCN=C(N)N)C(=O)N[C@@H](Cc1c[nH]c2ccccc12)C(=O)N[C@@H](CCCCN)C(N)=O | – | 8 |
| CCCC[C@H](NC(C)=O)C(=O)N[C@@H](CC(=O)O)C(=O)N[C@@H](Cc1c[nH]cn1)C(=O)N[C@H](Cc1ccccc1)C(=O)N[C@@H](CCCN=C(N)N)C(=O)N[C@@H](Cc1c[nH]c2ccccc12)C(=O)N[C@@H](CCCN)C(N)=O | 0.9 | 10 |
| CCCC[C@H](NC(C)=O)C(=O)N[C@@H](CCC(=O)O)C(=O)N[C@@H](Cc1c[nH]cn1)C(=O)N[C@H](Cc1ccccc1)C(=O)N[C@@H](CCCN=C(N)N)C(=O)N[C@@H](Cc1c[nH]c2ccccc12)C(=O)N[C@@H](CCCCN)C(N)=O | 0.2 | 8 |
| CCCC[C@H](NC(C)=O)C(=O)N[C@@H](CC(=O)O)C(=O)N[C@@H](Cc1c[nH]cn1)C(=O)N[C@H](Cc1ccccc1)C(=O)N[C@@H](CCCN=C(N)N)C(=O)N[C@@H](Cc1c[nH]c2ccccc12)C(=O)N[C@@H](CCCCN)C(=O)NCC(=O)N1CCC[C@H]1C(=O)N[C@H](C(N)=O)C(C)C (Ac-[Nle]DH[dF]RWKGPV-NH2) | 1 | 10 |
| CCCC[C@H](NC(C)=O)C(=O)N[C@@H](CC(=O)O)C(=O)N[C@@H](Cc1c[nH]cn1)C(=O)N[C@@H](Cc1ccccc1)C(=O)N[C@@H](CCCN=C(N)N)C(=O)N[C@@H](Cc1c[nH]c2ccccc12)C(=O)N[C@@H](CCCCN)C(N)=O | – | 0.08 |
| CCCC[C@H](NC(C)=O)C(=O)N[C@@H](CC(=O)O)C(=O)N[C@@H](Cc1c[nH]cn1)C(=O)N[C@H](Cc1ccccc1)C(=O)N[C@@H](CCCN=C(N)N)C(=O)N[C@@H](Cc1c[nH]c2ccccc12)C(=O)N[C@@H](CN)C(N)=O | 0.2 | 8 |
| CCCC[C@H](NC(C)=O)C(=O)N[C@@H](CC(=O)O)C(=O)N[C@@H](Cc1c[nH]cn1)C(=O)N[C@H](Cc1ccccc1)C(=O)N[C@@H](CCCN=C(N)N)C(=O)N[C@@H](Cc1c[nH]c2ccccc12)C(=O)N[C@@H](CCN)C(N)=O | 0.9 | 50 |
| CCCC[C@H](NC(C)=O)C(=O)N[C@@H](CC(=O)O)C(=O)N[C@@H](Cc1c[nH]cn1)C(=O)N[C@H](Cc1ccccc1)C(=O)N[C@@H](CCCN=C(N)N)C(=O)N[C@@H](Cc1c[nH]c2ccccc12)C(=O)NCC(N)=O | 0.1 | 8 |
